According to ChEMBL document CHEMBL1126061, “Cyclic RGD peptide analogues as antiplatelet antithrombotics” (J Med Chem, 1992):
*1 amine or outer side, *2 acyl side, *3 side chain or, on linkers, in order; H or OH if unused. Where a SMILES comes first, the peptide text is derived from it. Bridges are numbered along the chain shown (N, C = ends). [ ]: non-standard residue; d: D form. Cys(O)(CH2CO) = O=C([C@H](C[S+]([O-])CC(=O)[*:3])N[*:1])[*:2]; X1 = C[C@@H](O)[C@@H](C(=O)[*:2])N(c1cccc(CC[*:3])c1)[*:1]; X2 = C[C@H](O)[C@H](C(=O)[*:2])N(c1cccc(CC[*:3])c1)[*:1]

Target: Integrin alpha-IIb/beta-3 (Homo sapiens, UniProt P05106+P08514)
Sequence (P05106 27-788 limits assumed): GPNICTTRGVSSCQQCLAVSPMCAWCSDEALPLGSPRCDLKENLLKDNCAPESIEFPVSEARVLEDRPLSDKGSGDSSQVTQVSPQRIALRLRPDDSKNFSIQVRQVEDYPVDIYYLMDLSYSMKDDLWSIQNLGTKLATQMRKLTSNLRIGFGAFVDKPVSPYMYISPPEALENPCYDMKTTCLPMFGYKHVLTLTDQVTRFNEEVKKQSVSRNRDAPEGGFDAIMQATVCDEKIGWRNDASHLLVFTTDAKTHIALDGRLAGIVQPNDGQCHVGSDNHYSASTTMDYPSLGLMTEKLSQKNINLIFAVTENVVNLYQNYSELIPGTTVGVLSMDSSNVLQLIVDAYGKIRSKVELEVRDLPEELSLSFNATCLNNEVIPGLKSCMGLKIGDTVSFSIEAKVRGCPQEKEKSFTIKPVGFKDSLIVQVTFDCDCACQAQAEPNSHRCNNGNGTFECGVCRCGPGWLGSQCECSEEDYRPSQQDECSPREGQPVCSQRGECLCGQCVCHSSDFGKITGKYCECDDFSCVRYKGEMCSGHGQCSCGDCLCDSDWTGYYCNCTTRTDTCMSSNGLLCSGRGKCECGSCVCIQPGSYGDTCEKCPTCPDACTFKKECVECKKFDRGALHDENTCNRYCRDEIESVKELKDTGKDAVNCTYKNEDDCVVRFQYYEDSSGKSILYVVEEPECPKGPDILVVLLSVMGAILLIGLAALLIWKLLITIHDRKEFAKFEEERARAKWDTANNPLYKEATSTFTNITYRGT
Sequence (P08514 32-887 limits assumed): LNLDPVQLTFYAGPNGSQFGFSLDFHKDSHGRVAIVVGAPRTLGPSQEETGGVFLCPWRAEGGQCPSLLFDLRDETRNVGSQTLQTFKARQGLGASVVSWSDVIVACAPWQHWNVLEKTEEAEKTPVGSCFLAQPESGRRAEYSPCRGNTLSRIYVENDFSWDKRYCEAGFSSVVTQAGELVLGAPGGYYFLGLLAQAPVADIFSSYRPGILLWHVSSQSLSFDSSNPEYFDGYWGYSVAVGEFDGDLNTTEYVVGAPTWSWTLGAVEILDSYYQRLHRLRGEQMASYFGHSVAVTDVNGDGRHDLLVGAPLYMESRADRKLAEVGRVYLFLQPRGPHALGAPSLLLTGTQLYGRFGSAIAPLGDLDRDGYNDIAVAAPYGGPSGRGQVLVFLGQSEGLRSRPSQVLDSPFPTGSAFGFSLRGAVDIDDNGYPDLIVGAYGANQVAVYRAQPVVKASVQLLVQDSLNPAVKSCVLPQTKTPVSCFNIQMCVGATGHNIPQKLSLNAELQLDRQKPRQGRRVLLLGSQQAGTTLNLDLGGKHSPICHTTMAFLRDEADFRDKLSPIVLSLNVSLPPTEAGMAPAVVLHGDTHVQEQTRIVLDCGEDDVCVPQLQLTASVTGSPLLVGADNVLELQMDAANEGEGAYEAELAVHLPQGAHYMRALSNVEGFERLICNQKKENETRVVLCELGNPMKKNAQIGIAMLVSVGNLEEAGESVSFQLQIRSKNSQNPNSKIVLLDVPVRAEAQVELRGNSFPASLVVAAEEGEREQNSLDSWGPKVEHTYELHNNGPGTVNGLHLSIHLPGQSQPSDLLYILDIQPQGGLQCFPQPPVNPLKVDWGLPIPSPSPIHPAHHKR
Sequence (P08514 891-1039 limits assumed): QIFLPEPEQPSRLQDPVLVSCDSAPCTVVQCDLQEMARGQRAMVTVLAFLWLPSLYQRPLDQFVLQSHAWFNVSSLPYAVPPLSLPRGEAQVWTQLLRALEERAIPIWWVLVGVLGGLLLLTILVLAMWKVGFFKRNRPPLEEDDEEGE
Experiment: The compound was tested for the inhibition of fibrinogen receptor
Format: protein-complex assay
Outline: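 Solid-phase ELISA: human fibrinogen (10 µg/mL) coated, BSA-blocked; samples plus purified human platelet GPIIbIIIa (40 µg/mL) incubated 1 h at room temperature. Bound receptor detected with anti-GPIIbIIIa antibody AP3 (1 µg/mL, 1 h), then goat anti-mouse HRP (1 h); OPD/H2O2 at pH 5, stopped with H2SO4, absorbance 492-405 nm. IC50 from four-parameter fit; n ≥ 3.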

| Structure (SMILES) | IC50 |
| --- | --- |
| CC(C)C[C@H](NC(=O)[C@H](CC(=O)O)NC(=O)CNC(=O)[C@H](CCCN=C(N)N)NC(=O)CN)C(=O)O (H-GRGDL-OH) | 500 nM |
| N=C(N)NCCC[C@@H]1NC(=O)CNC(=O)CCSC[C@@H](C(=O)O)NC(=O)[C@H](CC(=O)O)NC(=O)CNC1=O | 75 nM |
| C[C@@H](O)[C@@H]1NC(=O)C[S+]([O-])C[C@@H](C(=O)O)NC(=O)[C@H](CC(=O)O)NC(=O)CNC(=O)[C@H](CCCN=C(N)N)NC1=O (stereo in doubt; 71A) | 1.8 nM |
| N=C(N)NCCC[C@@H]1NC(=O)[C@@H](Cc2ccc(O)cc2)NC(=O)CS(=O)(=O)C[C@@H](C(=O)O)NC(=O)[C@H](CC(=O)O)NC(=O)CNC1=O | 2.1 nM |
| N=C(N)NCCC[C@@H]1NC(=O)CNC(=O)CSC[C@@H](C(N)=O)NC(=O)[C@H](CC(=O)O)NC(=O)CNC1=O ({CH2CO}-GRGDC-NH2; thioether N-5) | 12 nM |
| N=C(N)NCCC[C@@H]1NC(=O)[C@@H](Cc2ccc(O)cc2)NC(=O)C[S+]([O-])C[C@@H](C(=O)O)NC(=O)[C@H](CC(=O)O)NC(=O)CNC1=O (stereo in doubt; 69B) | 40 nM |
| N=C(N)NCCC[C@@H]1NC(=O)[C@H](CCC(=O)O)NC(=O)C[S+]([O-])C[C@@H](C(=O)O)NC(=O)[C@H](CC(=O)O)NC(=O)CNC1=O (stereo in doubt; 73B) | 68 nM |
| CSCC[C@H]1NC(=O)CSC[C@@H](C(=O)O)NC(=O)[C@H](CC(=O)O)NC(=O)CNC(=O)[C@H](CCCNC(=N)N)NC1=O | 28 nM |
| N=C(N)NCCC[C@@H]1NC(=O)[C@H](CC(=O)O)NC(=O)CSC[C@@H](C(=O)O)NC(=O)[C@H](CC(=O)O)NC(=O)CNC1=O | 25 nM |
| NCC(=O)N[C@@H](CCCN=C(N)N)C(=O)NCC(=O)N[C@@H](CC(=O)O)C(=O)N[C@@H](CC(=O)O)C(=O)O (H-GRGDD-OH) | 231 nM |
| N=C(N)NCCC[C@@H]1NC(=O)[C@@H](Cc2ccccc2)NC(=O)CSC[C@@H](C(=O)O)NC(=O)[C@H](CC(=O)O)NC(=O)CNC1=O | 35 nM |
| N=C(N)NCCC[C@@H]1NC(=O)[C@@H](Cc2c[nH]c3ccccc23)NC(=O)CSC[C@@H](C(=O)O)NC(=O)[C@H](CC(=O)O)NC(=O)CNC1=O | 29 nM |
| CC[C@@H](C)[C@H]1NC(=O)CSC[C@@H](C(=O)O)NC(=O)[C@H](CC(=O)O)NC(=O)CNC(=O)[C@H](CCCN=C(N)N)NC1=O | 18 nM |
| N=C(N)NCCC[C@@H]1NC(=O)[C@@H](CCC(=O)O)NC(=O)CSC[C@@H](C(=O)O)NC(=O)[C@H](CC(=O)O)NC(=O)CNC1=O | 260 nM |
| CC(=O)NCC(=O)N[C@@H](CCCNC(=N)N)C(=O)NCC(=O)N[C@@H](CC(=O)O)C(=O)N[C@H](C(=O)O)C(C)C (Ac-GRGDV-OH) | 12 nM |
| CC(C)C[C@H]1NC(=O)CSC[C@@H](C(=O)O)NC(=O)[C@H](CC(=O)O)NC(=O)CNC(=O)[C@H](CCCNC(=N)N)NC1=O | 38 nM |
| CC(C)C[C@H](NC(=O)[C@H](CC(=O)O)NC(=O)CNC(=O)[C@@H](N)CCCN=C(N)N)C(=O)O (H-RGDL-OH) | 105 nM |
| N=C(N)NCCC[C@@H]1NC(=O)[C@@H](Cc2ccc(O)cc2)NC(=O)C[S+]([O-])C[C@@H](C(=O)O)NC(=O)[C@H](CC(=O)O)NC(=O)CNC1=O (stereo in doubt; 69A) | 7.3 nM |
| N=C(N)NCCC[C@@H]1NC(=O)CNC(=O)C(c2ccccc2)SC[C@@H](C(=O)O)NC(=O)[C@H](CC(=O)O)NC(=O)CNC1=O (stereo in doubt; 18A) | 15 nM |
| NC(N)=NCCC[C@H](N)C(=O)NCC(=O)N[C@@H](CC(=O)O)C(=O)N[C@@H](Cc1ccc(O)cc1)C(=O)O (H-RGDY-OH) | 70 nM |
| NC(=O)CC[C@H]1NC(=O)CSC[C@@H](C(=O)O)NC(=O)[C@H](CC(=O)O)NC(=O)CNC(=O)[C@H](CCCN=C(N)N)NC1=O | 110 nM |
| N=C(N)NCCC[C@@H]1NC(=O)CNC(=O)C(c2ccc(C(F)(F)F)cc2)SC[C@@H](C(=O)O)NC(=O)[C@H](CC(=O)O)NC(=O)CNC1=O (stereo in doubt; 22A) | 180 nM |
| N=C(N)NCCC[C@@H]1NC(=O)CNC(=O)C[S+]([O-])C[C@@H](C(=O)O)NC(=O)[C@H](CC(=O)O)NC(=O)CNC1=O (stereo in doubt; 66B) | 25 nM |
| N=C(N)NCCC[C@@H]1NC(=O)[C@H](Cc2ccc(O)cc2)NC(=O)C[S+]([O-])C[C@@H](C(=O)O)NC(=O)[C@H](CC(=O)O)NC(=O)CNC1=O (stereo in doubt; 70A) | 1.5 nM |
| N=C(N)NCCC[C@@H]1NC(=O)[C@H](CCC(=O)O)NC(=O)CSC[C@@H](C(=O)O)NC(=O)[C@H](CC(=O)O)NC(=O)CNC1=O | 15 nM |
| N=C(N)NCCC[C@@H]1NC(=O)[C@@H](CCCN)NC(=O)CSC[C@@H](C(=O)O)NC(=O)[C@H](CC(=O)O)NC(=O)CNC1=O | 31 nM |
| N=C(N)NCCC[C@@H]1NC(=O)[C@@H](CC(N)=O)NC(=O)CSC[C@@H](C(=O)O)NC(=O)[C@H](CC(=O)O)NC(=O)CNC1=O ({CH2CO}-[dN]RGDC-OH; thioether N-5) | 35 nM |

The remaining lines, values ahead:

| IC50 | Structure (SMILES) |
| --- | --- |
| 6 nM | N=C(N)NCCC[C@@H]1NC(=O)[C@H](CC(=O)O)NC(=O)C[S+]([O-])C[C@@H](C(=O)O)NC(=O)[C@H](CC(=O)O)NC(=O)CNC1=O (some centres not stated) (DRGD[Cys(O)(CH2CO)]-OH; lactam N-5) |
| 5 nM | N=C(N)NCCC[C@@H]1NC(=O)CNC(=O)C(c2ccc(-c3ccccc3)cc2)SC[C@@H](C(=O)O)NC(=O)[C@H](CC(=O)O)NC(=O)CNC1=O (stereo in doubt; 19A) |
| 7.5 nM | NCCCC[C@@H]1NC(=O)CSC[C@@H](C(=O)O)NC(=O)[C@H](CC(=O)O)NC(=O)CNC(=O)[C@H](CCCN=C(N)N)NC1=O |
| 7 nM | C[C@H](O)[C@H]1Nc2cccc(c2)CCSC[C@@H](C(=O)O)NC(=O)[C@H](CC(=O)O)NC(=O)CNC(=O)[C@H](CCCN=C(N)N)NC1=O (H-[X2]RGDC-OH; thioether 1-5) |
| 1.5 nM | N=C(N)NCCC[C@@H]1NC(=O)[C@H](Cc2ccc(O)cc2)NC(=O)CSC[C@@H](C(=O)O)NC(=O)[C@H](CC(=O)O)NC(=O)CNC1=O ({CH2CO}-YRGDC-OH; thioether N-5) |
| 4.5 nM | N=C(N)NCCC[C@@H]1NC(=O)[C@H](Cc2ccc(O)cc2)NC(=O)C[S+]([O-])C[C@@H](C(N)=O)NC(=O)[C@H](CC(=O)O)NC(=O)CNC1=O (some centres not stated) (YRGD[Cys(O)(CH2CO)]-NH2; lactam N-5) |
| 5.3 nM | N=C(N)NCCC[C@@H]1NC(=O)[C@H](CC(N)=O)NC(=O)C[S+]([O-])C[C@@H](C(=O)O)NC(=O)[C@H](CC(=O)O)NC(=O)CNC1=O (stereo in doubt; 67B) |
| 1.7 nM | C[C@@H](O)[C@@H]1Nc2cccc(c2)CCSC[C@@H](C(=O)O)NC(=O)[C@H](CC(=O)O)NC(=O)CNC(=O)[C@H](CCCN=C(N)N)NC1=O (H-[X1]RGDC-OH; thioether 1-5) |
| 2.5 nM | N=C(N)NCCC[C@@H]1NC(=O)[C@H](Cc2ccc(O)cc2)NC(=O)CSC[C@@H](C(N)=O)NC(=O)[C@H](CC(=O)O)NC(=O)CNC1=O ({CH2CO}-YRGDC-NH2; thioether N-5) |
| 11.6 nM | C[C@H](O)[C@H]1NC(=O)CSC[C@@H](C(=O)O)NC(=O)[C@H](CC(=O)O)NC(=O)CNC(=O)[C@H](CCCN=C(N)N)NC1=O |
| 2.8 nM | N=C(N)NCCC[C@@H]1NC(=O)CNC(=O)C(c2ccc3ccccc3c2)SC[C@@H](C(=O)O)NC(=O)[C@H](CC(=O)O)NC(=O)CNC1=O (stereo in doubt; 21B) |
| 4 nM | N=C(N)NCCC[C@@H]1NC(=O)CNC(=O)C(c2ccc(C(F)(F)F)cc2)SC[C@@H](C(=O)O)NC(=O)[C@H](CC(=O)O)NC(=O)CNC1=O (stereo in doubt; 22B) |
| 2.7 nM | N=C(N)NCCC[C@@H]1NC(=O)[C@H](CC(N)=O)NC(=O)CSC[C@@H](C(=O)O)NC(=O)[C@H](CC(=O)O)NC(=O)CNC1=O ({CH2CO}-NRGDC-OH; thioether N-5) |
| 2 nM | CC(C)[C@@H]1NC(=O)CSC[C@@H](C(=O)O)NC(=O)[C@H](CC(=O)O)NC(=O)CNC(=O)[C@H](CCCN=C(N)N)NC1=O |
| 3.6 nM | CC(C)(C)C[C@@H]1NC(=O)CSC[C@@H](C(=O)O)NC(=O)[C@H](CC(=O)O)NC(=O)CNC(=O)[C@H](CCCNC(=N)N)NC1=O |
| 9.5 nM | C[C@H]1NC(=O)CSC[C@@H](C(=O)O)NC(=O)[C@H](CC(=O)O)NC(=O)CNC(=O)[C@H](CCCNC(=N)N)NC1=O ({CH2CO}-[dA]RGDC-OH; thioether N-5) |
| 4 nM | N=C(N)NCCC[C@@H]1NC(=O)[C@H](CO)NC(=O)CSC[C@@H](C(=O)O)NC(=O)[C@H](CC(=O)O)NC(=O)CNC1=O |
| 3 nM | CC(C)C[C@@H]1NC(=O)CSC[C@@H](C(=O)O)NC(=O)[C@H](CC(=O)O)NC(=O)CNC(=O)[C@H](CCCNC(=N)N)NC1=O |
| 11.4 nM | N=C(N)NCCC[C@@H]1NC(=O)[C@H]2CCCN2C(=O)CSC[C@@H](C(=O)O)NC(=O)[C@H](CC(=O)O)NC(=O)CNC1=O ({CH2CO}-[dP]RGDC-OH; thioether N-5) |
| 3.5 nM | N=C(N)NCCC[C@@H]1NC(=O)CNC(=O)C(c2ccc(-c3ccccc3)cc2)SC[C@@H](C(=O)O)NC(=O)[C@H](CC(=O)O)NC(=O)CNC1=O (stereo in doubt; 19B) |
| 5.7 nM | N=C(N)NCCC[C@@H]1NC(=O)CNC(=O)C(c2cccc(C(F)(F)F)c2)SC[C@@H](C(=O)O)NC(=O)[C@H](CC(=O)O)NC(=O)CNC1=O (stereo in doubt; 24B) |
| 0.5 nM | N=C(N)NCCC[C@@H]1NC(=O)CNC(=O)C(c2ccccc2)SC[C@@H](C(=O)O)NC(=O)[C@H](CC(=O)O)NC(=O)CNC1=O (stereo in doubt; 18B) |
| 6 nM | N=C(N)NCCC[C@@H]1NC(=O)[C@H](CC(N)=O)NC(=O)C[S+]([O-])C[C@@H](C(=O)O)NC(=O)[C@H](CC(=O)O)NC(=O)CNC1=O (stereo in doubt; 67A) |
| 5.4 nM | CCCC1SC[C@@H](C(=O)O)NC(=O)[C@H](CC(=O)O)NC(=O)CNC(=O)[C@H](CCCNC(=N)N)NC(=O)CNC1=O (stereo in doubt; 23B) |
| 1.6 nM | C[C@@H]1NC(=O)C[S+]([O-])C[C@@H](C(=O)O)NC(=O)[C@H](CC(=O)O)NC(=O)CNC(=O)[C@H](CCCN=C(N)N)NC1=O (stereo in doubt; 68A) |
